Screens as filed in PubChem BioAssay.
Only some compounds are listed: those with a hit (about 1.6% of all), similar ones and a draw of the others.
PKA-R2B act: activators of PKA-R2B holoenzyme, primary screen, biochemical, fluorescence polarization, Cy5-IP20, human; cAMP-dependent protein kinase catalytic subunit beta (Homo sapiens) + cAMP-dependent …; PKA-R2B holoenzyme dissociation; R2B truncated from residue 108, S112A mutant; 0% DMSO only, 100% 113 µM cGMP; activation, % at 11.4 µM; 340,000 compounds, 0.079% hits; AID 504700, 2011;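 active = activation above a cutoff set at the mean over all compounds plus 3 SD, cut at about 18% in these data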;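 also: higher means more holoenzyme dissociation and a rise in polarization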
CSN inh: inhibitors of CSN-mediated cullin deneddylation, primary screen, biochemical, fluorescence polarization, uHTS; COP9 signalosome complex subunit 5 (Homo sapiens), Q92905; Purified CSN, SCF-Nedd8-OG deneddylation; inhibition, % at 12.5 µM; 360,000 compounds, 0.38% hits; AID 651999, 2013;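 active = pattern-corrected inhibition above about 35%, with an unprinted fluorescence ratio check between 0.5 and 1.5, limit read from the data, passing the limit was not always enough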;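 also: 0% = enzyme with substrate and 100% = substrate without enzyme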
Target sequence (Q92905 whole entry, looked up, one chain of several): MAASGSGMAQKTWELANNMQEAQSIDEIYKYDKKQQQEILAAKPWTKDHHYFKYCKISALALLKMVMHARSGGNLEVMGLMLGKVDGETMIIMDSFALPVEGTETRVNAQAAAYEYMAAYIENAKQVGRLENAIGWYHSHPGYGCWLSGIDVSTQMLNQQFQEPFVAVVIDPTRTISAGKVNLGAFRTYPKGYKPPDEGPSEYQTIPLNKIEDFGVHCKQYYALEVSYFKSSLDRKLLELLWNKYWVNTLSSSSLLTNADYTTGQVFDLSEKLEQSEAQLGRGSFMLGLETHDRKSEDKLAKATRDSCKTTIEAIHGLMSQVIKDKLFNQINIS
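assay system = purified human Csn5 enzyme expressed in HEK293T cells | amount = 0.24 nM enzyme | buffer or medium = Tris/NaCl/DTT buffer, pH 7.5 | reagent = 10 nM SCFSkp2-Nedd8OG | compound = one concentration, 12.5 µM, 0.25% DMSO | times = 90 min reaction at room temperature | signal = FP | read-out basis = % inhibition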
PKA-R1A activ: activators of PKA-R1A holoenzyme, primary screen, biochemical, fluorescence polarization, Cy5-IP20, bovine R1A, mouse PKAc; cAMP-dependent protein kinase type I-alpha regulatory subunit (Bos taurus) + …; PKA-R1A dissociation; scaled: DMSO 0%, 113 µM cGMP 100%; activation, % at 11.4 µM; 340,000 compounds, 0.083% hits; AID 504707, 2011;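 active = percent activation above the mean of all tested compounds plus 3 SD, cut at about 19% in these data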;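 also: higher means more PKAc released from R1A so a rise in polarization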
HNF4A DNA FP: change in binding of human HNF4A to DNA, primary screen, biochemical, fluorescence polarization, FITC-DNA. Hepatocyte nuclear factor 4-alpha (Homo sapiens), P41235. 1 h. activity change, % at 10 µM. 360,000 compounds, 0.3% hits. AID 1224865, 2016; in the data active = activity change above about 30%, passing the limit was not always enough
TPT1 inh: Candida albicans TPT1 enzyme inhibitors, primary screen, biochemical, fluorescence polarization; tRNA 2'-phosphotransferase TPT1 (Candida albicans SC5314); recombinant caTPT1, FP RNA substrate dephosphorylation; inhibition, % at 5 µM; 300,000 compounds, 0.81% hits; AID 1962, 2009;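 active = inhibition above the mean of all tested compounds plus 3 SD, set per screening campaign, cut at about 24% in these data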;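 also: plate controls were DMSO alone for no effect and ferristatin control at 100 nM for full effect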
Rpn11 block: Rpn11 (PSMD14) deubiquitinase inhibitors, primary screen, biochemical, fluorescence polarization, uHTS; 26S proteasome non-ATPase regulatory subunit 14 (Homo sapiens), O00487; 360,000 compounds, 0.59% hits; human 26S proteasome, Ub4-pepOG fluorescence polarization; 20S core pre-blocked with epoxomicin; AID 588493, 2011; calls only at 20 µM;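 active = inhibition at 20 µM, scaled to each plate's controls, above about 33%, limit read from the data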
Target sequence (O00487 whole entry, looked up): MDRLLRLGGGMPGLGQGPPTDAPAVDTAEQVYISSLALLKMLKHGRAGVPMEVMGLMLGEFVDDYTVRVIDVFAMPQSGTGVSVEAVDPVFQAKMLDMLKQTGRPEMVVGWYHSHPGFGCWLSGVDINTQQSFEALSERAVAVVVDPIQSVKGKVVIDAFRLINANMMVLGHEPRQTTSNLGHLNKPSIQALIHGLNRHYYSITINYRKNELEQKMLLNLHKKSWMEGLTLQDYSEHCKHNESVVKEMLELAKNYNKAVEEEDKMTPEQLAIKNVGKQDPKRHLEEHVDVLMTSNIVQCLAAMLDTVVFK
Rpn11 inh conf: Rpn11 (PSMD14) deubiquitinase inhibitors, confirmation, biochemical, fluorescence polarization, single concentration; purified human 26S proteasome, Ub4-pepOG fluorescence polarization; proteasome pretreated with epoxomicin; 1,900 compounds, 29% hits; inhibition, % at 20 µM; shares compounds with Rpn11 block
MMP-2 inh: MMP-2 enzyme inhibition, confirmation, counter-screen for RPN11 inhibitor project, biochemical, fluorescence, single concentration. recombinant MMP-2, FRET peptide cleavage fluorescence. inhibition, % at 20 µM. 1,900 compounds, 4% hits. shares compounds with Rpn11 block;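 also: human MMP-2 activated beforehand with APMA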
Thrombin inh: bovine thrombin protease inhibition, confirmation, counter-screen for Rpn11 inhibitor project, biochemical, fluorescence polarization, single concentration. shares compounds with Rpn11 block. bovine thrombin cleavage of Ub4-pepOG. inhibition, % at 20 µM. 1,900 compounds, 13% hits;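 active = mean inhibition at least 40% at 20 µM, or signal 3 deviations below plate average, so some actives read negative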;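 also: plate controls were thrombin with DMSO for no effect and buffer wells lacking thrombin for full effect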
* marks the source's active call; other numbers are inactive results. Rule as the data show it, unless noted: active = inhibition above about 40%; inactive = the rest.

Screening CCc1ccc(-n2cccc2/C=C2/C(=N)N3C(=NC2=O)SN=C3S(C)(=O)=O)cc1 returned PKA-R2B act -4, CSN inh 23, PKA-R1A activ -8, HNF4A DNA FP 11, TPT1 inh 14, Rpn11 block active, Rpn11 inh conf 64*, MMP-2 inh 0 and Thrombin inh 45*.
`O=C(COC(=O)C1C2CC3OC(=O)C1C3C2)Nc1ccccc1` (stereo unspecified) gave PKA-R2B act -3, CSN inh 2, PKA-R1A activ -4, HNF4A DNA FP 1, TPT1 inh 1 and Rpn11 block inactive.
Screening Cc1cccn2cc(-c3ccc4c(c3)NC(=O)CO4)nc12 returned PKA-R2B act 1, CSN inh 4, PKA-R1A activ -1, HNF4A DNA FP 3, TPT1 inh 1 and Rpn11 block inactive.
For c1coc(-c2nnc(SCc3nc4ccccc4[nH]3)o2)c1 the results were PKA-R2B act -4, CSN inh 24, PKA-R1A activ -10, HNF4A DNA FP 28, TPT1 inh 7, Rpn11 block active, Rpn11 inh conf -3, MMP-2 inh -1 and Thrombin inh -12.
For Cc1nc2sc(-c3ccccc3)cc2c(=O)[nH]1 the results were PKA-R2B act 5, CSN inh -1, PKA-R1A activ -4, HNF4A DNA FP 14, TPT1 inh 7, Rpn11 block active, Rpn11 inh conf 10, MMP-2 inh -24 and Thrombin inh -1.
O=C(CN1CCN(c2ccccn2)CC1)NC1CCCC1 was read as PKA-R2B act -4, CSN inh -5, PKA-R1A activ 3, HNF4A DNA FP 6, TPT1 inh -2, Rpn11 block active, Rpn11 inh conf -2, MMP-2 inh -12 and Thrombin inh 59*.
Screening COc1ccccc1N1CCN(Cc2ccc(O)c3ncccc23)CC1 returned PKA-R2B act -13, CSN inh -1, PKA-R1A activ -2, HNF4A DNA FP -1, TPT1 inh -3 and Rpn11 block inactive.
For N#Cc1ccccc1OCC(=O)Nc1c(C(=O)C2CC2)oc2ccccc12 the results were PKA-R2B act -4, CSN inh -1, PKA-R1A activ 3, HNF4A DNA FP 17, TPT1 inh -4, Rpn11 block active, Rpn11 inh conf 5, MMP-2 inh -19 and Thrombin inh -6.
Screening CCCOc1cccc(C2C(C(=O)c3ccc(C)o3)=C(O)C(=O)N2c2nc(C)c(C(C)=O)s2)c1 (stereo unspecified) returned PKA-R2B act 4, CSN inh 19, PKA-R1A activ 2, HNF4A DNA FP 14, TPT1 inh 17, Rpn11 block active, Rpn11 inh conf 9, MMP-2 inh -29 and Thrombin inh 11.
O=S(=O)(Nc1ccon1)c1ccc(Br)s1 was read as PKA-R2B act 5, CSN inh 2, PKA-R1A activ 4, HNF4A DNA FP 39*, TPT1 inh 1, Rpn11 block active, Rpn11 inh conf 13, MMP-2 inh -28 and Thrombin inh 2.
For CC1(C)OC1COc1c2ccoc2cc2oc(=O)ccc12 (stereo unspecified) the results were PKA-R2B act 0, CSN inh -3, PKA-R1A activ 11, HNF4A DNA FP 5, TPT1 inh -3 and Rpn11 block inactive.
CCOC(=O)c1c(NC(=O)CC)sc2c1CCN(Cc1ccccc1)C2 was read as PKA-R2B act 12, CSN inh 2, PKA-R1A activ -2, HNF4A DNA FP 6, TPT1 inh 3 and Rpn11 block inactive.
Cc1cccc(C)c1NC(=O)C(NC=O)c1ccccc1Cl (stereo unspecified) was read as PKA-R2B act -12, CSN inh 5, PKA-R1A activ 1, HNF4A DNA FP -2, TPT1 inh -9 and Rpn11 block inactive.
`CCOc1ccccc1/C=N/NC(=O)c1c(C)nc2ccc(Br)cn12` gave PKA-R2B act 8, CSN inh -3, PKA-R1A activ -9, HNF4A DNA FP 2, TPT1 inh -1 and Rpn11 block inactive.
For CCCCNC(=O)Cc1ccc(C)cc1 the results were PKA-R2B act -6, CSN inh -5, PKA-R1A activ -2, HNF4A DNA FP 4, TPT1 inh 2 and Rpn11 block inactive.
O=C(CN(C(=O)c1csnn1)c1ccc2c(c1)OCCO2)NCc1ccc(F)cc1 was read as PKA-R2B act 6, CSN inh 0, PKA-R1A activ -7, HNF4A DNA FP 16, TPT1 inh -4, Rpn11 block active, Rpn11 inh conf 6, MMP-2 inh -6 and Thrombin inh -1.
Screening CC(=O)N/N=C/c1cc(C(C)(C)C)cc(/C=N/NC(C)=O)c1O returned CSN inh -26, HNF4A DNA FP -43, TPT1 inh -60 and Rpn11 block inactive.
`CCOC(=O)N1CCN(C(=O)c2cc(OC)c(OC)c(OC)c2)CC1` gave PKA-R2B act 8, CSN inh -1, PKA-R1A activ 7, HNF4A DNA FP 6, TPT1 inh -3, Rpn11 block active, Rpn11 inh conf -9, MMP-2 inh -19 and Thrombin inh 3.
